Assay results as given in ChEMBL document CHEMBL5705902, “Role of G Protein-Coupled Receptor Kinases 2 and 3 in μ-Opioid Receptor Desensitization and Internalization” (Mol Pharmacol, 2015).
The source made the active and inactive calls. The calls are words filed in the database; no cut-off is given here.

Tests used:
[1] = biological target: Mu-type opioid receptor (Rattus norvegicus) (UniProt P33535); assay: Inhibition of MOPr desensitization in wistar rat LC neuron cells assessed as reduction in the Met-Enk induced desensitization at 30 uM incubated for 15 mins before relative to control; type: functional, cell-based
Summary of the method: (§1)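 Whole-cell patch clamp of GIRK currents in locus coeruleus slices from male Wistar rats (5–8 weeks). Inhibitor was given at least 15 min before and during the agonist, all drugs by superfusion. Percent desensitization was taken over 10 min of opioid agonist application. Met-Enk n = 5, endomorphin-2 n = 6; ANOVA.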
Target sequence in this assay (P33535 whole entry, the tested form may be a part): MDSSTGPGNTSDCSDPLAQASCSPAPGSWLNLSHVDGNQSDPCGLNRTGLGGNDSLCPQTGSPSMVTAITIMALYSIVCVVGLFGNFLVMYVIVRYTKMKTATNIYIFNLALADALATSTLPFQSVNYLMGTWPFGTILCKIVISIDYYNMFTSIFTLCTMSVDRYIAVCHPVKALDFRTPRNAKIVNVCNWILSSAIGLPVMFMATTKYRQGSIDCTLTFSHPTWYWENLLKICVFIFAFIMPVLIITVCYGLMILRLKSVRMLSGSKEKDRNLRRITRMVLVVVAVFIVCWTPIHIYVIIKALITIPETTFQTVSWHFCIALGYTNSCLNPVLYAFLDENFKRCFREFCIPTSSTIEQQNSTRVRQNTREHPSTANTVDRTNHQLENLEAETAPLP

[2] = biological target: Mu-type opioid receptor (Rattus norvegicus) (UniProt P33535); assay: Inhibition of MOPr desensitization in wistar rat LC neuron cells assessed as reduction in the endomorphin-2 induced desensitization at 30 uM incubated for 15 mins before; type: functional, cell-based; summary of the method: as §1
Target sequence in this assay (P33535 whole entry, the tested form may be a part): as above

[3] = biological target: Mu-type opioid receptor (Rattus norvegicus) (UniProt P33535); assay: Inhibition of HA-tagged rat MOPr in HEK293 cells assessed as prevention in DAMGO induced MOPr phosphorylation at Thr379 level at 30 uM preincubated for 30 mins by western blot analysis; type: functional, cell-based
Target sequence in this assay (P33535 whole entry, the tested form may be a part): as above

[4] = biological target: Mu-type opioid receptor (Rattus norvegicus) (UniProt P33535); assay: Inhibition of HA-tagged rat MOPr stably expressing in HEK293 cells assessed as increase in DAMGO-induced ERK1/2 phosphorylation level at 3 to 30 uM preincubated for 30 mins by westernblot analysis; type: functional, cell-based; settings: dose 3-30 µM
Summary of the method: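 HEK 293 cells stably expressing HA-tagged rat MOPr were grown to 90% confluence and serum-starved 24 h. Inhibitor was added for 30 min, then DAMGO 10 μM for 5 min. pERK1/2 was measured by Western blot with ECL detection. Densitometry was done in duplicate, normalized to total ERK1/2 and expressed as % of maximal DAMGO response; n = 4.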
Target sequence in this assay (P33535 whole entry, the tested form may be a part): as above

[5] = biological target: Serine/threonine-protein kinase Sgk1 (Homo sapiens) (UniProt O00141); assay: Inhibition of human SGK1 assessed as remaining activity at 1 uM in presence of 32ATP relative to control
Chain of Serine/threonine-protein kinase Sgk1 (Homo sapiens) (O00141 whole entry): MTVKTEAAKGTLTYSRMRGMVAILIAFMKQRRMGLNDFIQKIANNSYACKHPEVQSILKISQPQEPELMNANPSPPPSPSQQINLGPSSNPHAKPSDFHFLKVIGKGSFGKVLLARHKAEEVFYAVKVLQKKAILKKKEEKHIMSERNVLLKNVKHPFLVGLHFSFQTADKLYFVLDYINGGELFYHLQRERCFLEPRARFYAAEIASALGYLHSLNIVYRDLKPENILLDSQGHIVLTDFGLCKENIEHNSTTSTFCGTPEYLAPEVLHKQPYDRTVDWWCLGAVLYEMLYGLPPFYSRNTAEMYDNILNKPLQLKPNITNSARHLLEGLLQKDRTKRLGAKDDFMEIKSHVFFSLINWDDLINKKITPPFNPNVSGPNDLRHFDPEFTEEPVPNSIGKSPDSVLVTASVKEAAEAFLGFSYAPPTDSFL
Summary of the method: (§2)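 Express panel of 52 purified human kinases run in vitro. Kinase activity was measured directly by a radioactive filter-binding assay with ³²ATP, at ATP levels at or below each kinase's calculated Km for ATP. The compound was tested at 1 μM. Each assay was run in duplicate, and activity is given as the mean percentage (with S.D.) of activity without inhibitor.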

[6] = biological target: Ribosomal protein S6 kinase alpha-1 (Homo sapiens) (UniProt Q15418); assay: Inhibition of human RSK1 assessed as remaining activity at 1 uM in presence of 32ATP relative to control; summary of the method: as §2
[7] = biological target: Rho-associated protein kinase 2 (Homo sapiens) (UniProt O75116); assay: Inhibition of human ROCK 2 assessed as remaining activity at 1 uM in presence of 32ATP relative to control; summary of the method: as §2
[8] = biological target: Tyrosine-protein kinase BTK (Homo sapiens) (UniProt Q06187); assay: Inhibition of human BTK assessed as remaining activity at 1 uM in presence of 32ATP relative to control
Summary of the method: (§3)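 Express screen of 52 purified human kinases run as a radioactive filter-binding assay with 32ATP, at 1 μM inhibitor. ATP was at or below each kinase's calculated Km. Activity is given as percent of the activity without inhibitor. Run in duplicate; mean with S.D.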

[9] = biological target: Mitogen-activated protein kinase 3 (Homo sapiens) (UniProt P27361); assay: Inhibition of human ERK1 assessed as remaining activity at 1 uM in presence of 32ATP relative to control; summary of the method: as §2
[10] = biological target: Ephrin type-A receptor 2 (Homo sapiens) (UniProt P29317); assay: Inhibition of human EPHA2 assessed as remaining activity at 1 uM in presence of 32ATP relative to control; summary of the method: as §2
Chain of Ephrin type-A receptor 2 (Homo sapiens) (P29317 whole entry): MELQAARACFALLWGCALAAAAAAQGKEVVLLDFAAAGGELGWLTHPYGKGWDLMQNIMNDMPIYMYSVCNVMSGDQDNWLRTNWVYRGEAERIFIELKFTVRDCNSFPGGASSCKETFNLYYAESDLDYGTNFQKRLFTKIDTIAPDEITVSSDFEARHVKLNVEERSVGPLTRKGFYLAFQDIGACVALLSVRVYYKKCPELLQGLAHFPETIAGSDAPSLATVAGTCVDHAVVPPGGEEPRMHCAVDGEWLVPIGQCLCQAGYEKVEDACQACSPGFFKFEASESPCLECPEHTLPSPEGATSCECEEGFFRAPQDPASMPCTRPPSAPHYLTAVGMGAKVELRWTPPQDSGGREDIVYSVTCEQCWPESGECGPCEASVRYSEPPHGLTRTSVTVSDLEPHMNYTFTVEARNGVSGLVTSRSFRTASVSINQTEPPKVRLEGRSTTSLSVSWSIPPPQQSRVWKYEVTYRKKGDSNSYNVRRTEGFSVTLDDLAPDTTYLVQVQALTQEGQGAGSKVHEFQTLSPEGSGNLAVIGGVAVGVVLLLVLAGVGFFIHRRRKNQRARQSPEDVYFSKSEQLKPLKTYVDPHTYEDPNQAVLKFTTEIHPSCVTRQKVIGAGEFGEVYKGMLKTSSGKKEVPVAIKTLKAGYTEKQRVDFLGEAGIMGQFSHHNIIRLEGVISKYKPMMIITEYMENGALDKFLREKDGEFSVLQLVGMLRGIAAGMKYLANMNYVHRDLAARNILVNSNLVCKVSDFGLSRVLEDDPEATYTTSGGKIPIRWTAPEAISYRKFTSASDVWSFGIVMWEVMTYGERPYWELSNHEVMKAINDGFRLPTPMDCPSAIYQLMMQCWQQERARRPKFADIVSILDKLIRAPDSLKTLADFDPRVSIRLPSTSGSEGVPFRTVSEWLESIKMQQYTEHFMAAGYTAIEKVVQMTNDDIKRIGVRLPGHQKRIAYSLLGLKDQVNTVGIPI

[11] = biological target: Glycogen synthase kinase-3 beta (Homo sapiens) (UniProt P49841); assay: Inhibition of human GSK3b assessed as remaining activity at 1 uM in presence of 32ATP relative to control; summary of the method: as §2
[12] = biological target: Casein kinase I isoform delta (Homo sapiens) (UniProt P48730); assay: Inhibition of human CK1delta assessed as remaining activity at 1 uM in presence of 32ATP relative to control; summary of the method: as §3
Chain of Casein kinase I isoform delta (Homo sapiens) (P48730 whole entry, looked up, canonical isoform): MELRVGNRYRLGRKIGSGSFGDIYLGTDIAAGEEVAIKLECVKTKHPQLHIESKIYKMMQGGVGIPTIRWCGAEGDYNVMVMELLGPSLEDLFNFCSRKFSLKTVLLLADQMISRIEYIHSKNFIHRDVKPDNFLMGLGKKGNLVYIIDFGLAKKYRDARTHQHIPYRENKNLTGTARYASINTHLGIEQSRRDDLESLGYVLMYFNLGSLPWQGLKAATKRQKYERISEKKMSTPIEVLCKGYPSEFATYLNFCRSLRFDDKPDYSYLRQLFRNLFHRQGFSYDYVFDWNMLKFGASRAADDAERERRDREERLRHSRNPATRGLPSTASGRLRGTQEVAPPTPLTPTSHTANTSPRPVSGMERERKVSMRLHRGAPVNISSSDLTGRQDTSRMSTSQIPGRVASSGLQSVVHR

[13] = biological target: Myosin light chain kinase, smooth muscle (Homo sapiens) (UniProt Q15746); assay: Inhibition of human SmMLCK assessed as remaining activity at 1 uM in presence of 32ATP relative to control; summary of the method: as §2
[14] = biological target: SRSF protein kinase 1 (Homo sapiens) (UniProt Q96SB4); assay: Inhibition of human SRPK1 assessed as remaining activity at 1 uM in presence of 32ATP relative to control; summary of the method: as §2
Chain of SRSF protein kinase 1 (Homo sapiens) (Q96SB4 whole entry): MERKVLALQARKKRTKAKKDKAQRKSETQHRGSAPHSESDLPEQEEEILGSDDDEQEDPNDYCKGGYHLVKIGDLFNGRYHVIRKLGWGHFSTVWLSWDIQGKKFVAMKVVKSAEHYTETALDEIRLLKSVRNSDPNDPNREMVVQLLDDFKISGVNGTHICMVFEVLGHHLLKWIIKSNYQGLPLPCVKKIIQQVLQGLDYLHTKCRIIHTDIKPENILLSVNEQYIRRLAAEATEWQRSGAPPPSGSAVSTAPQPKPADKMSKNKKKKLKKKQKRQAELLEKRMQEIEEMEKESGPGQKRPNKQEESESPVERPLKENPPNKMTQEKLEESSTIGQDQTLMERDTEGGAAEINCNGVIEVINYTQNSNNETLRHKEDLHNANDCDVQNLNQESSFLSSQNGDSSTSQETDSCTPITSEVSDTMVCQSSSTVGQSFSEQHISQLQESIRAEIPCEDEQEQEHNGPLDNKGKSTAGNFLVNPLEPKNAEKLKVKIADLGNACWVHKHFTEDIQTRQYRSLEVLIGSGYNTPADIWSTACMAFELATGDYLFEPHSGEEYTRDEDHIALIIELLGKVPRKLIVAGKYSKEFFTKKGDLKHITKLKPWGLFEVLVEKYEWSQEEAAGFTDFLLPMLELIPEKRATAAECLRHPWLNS

[15] = biological target: MAP/microtubule affinity-regulating kinase 3 (Homo sapiens) (UniProt P27448); assay: Inhibition of human MARK3 assessed as remaining activity at 1 uM in presence of 32ATP relative to control; summary of the method: as §2
[16] = biological target: Tyrosine-protein kinase Lck (Homo sapiens) (UniProt P06239); assay: Inhibition of human Lck assessed as remaining activity at 1 uM in presence of 32ATP relative to control; summary of the method: as §2
[17] = biological target: cAMP-dependent protein kinase (PKA) (Homo sapiens) (UniProt P22694+P17612+P22612); assay: Inhibition of human PKA assessed as remaining activity at 1 uM in presence of 32ATP relative to control; type: protein assay; summary of the method: as §2
[18] = biological target: Tyrosine-protein kinase SYK (Homo sapiens) (UniProt P43405); assay: Inhibition of human SYK assessed as remaining activity at 1 uM in presence of 32ATP relative to control; summary of the method: as §2
[19] = biological target: Proto-oncogene tyrosine-protein kinase Src (Homo sapiens) (UniProt P12931); assay: Inhibition of human Src assessed as remaining activity at 1 uM in presence of 32ATP relative to control; summary of the method: as §2
Chain of Proto-oncogene tyrosine-protein kinase Src (Homo sapiens) (P12931 2-536 limits assumed): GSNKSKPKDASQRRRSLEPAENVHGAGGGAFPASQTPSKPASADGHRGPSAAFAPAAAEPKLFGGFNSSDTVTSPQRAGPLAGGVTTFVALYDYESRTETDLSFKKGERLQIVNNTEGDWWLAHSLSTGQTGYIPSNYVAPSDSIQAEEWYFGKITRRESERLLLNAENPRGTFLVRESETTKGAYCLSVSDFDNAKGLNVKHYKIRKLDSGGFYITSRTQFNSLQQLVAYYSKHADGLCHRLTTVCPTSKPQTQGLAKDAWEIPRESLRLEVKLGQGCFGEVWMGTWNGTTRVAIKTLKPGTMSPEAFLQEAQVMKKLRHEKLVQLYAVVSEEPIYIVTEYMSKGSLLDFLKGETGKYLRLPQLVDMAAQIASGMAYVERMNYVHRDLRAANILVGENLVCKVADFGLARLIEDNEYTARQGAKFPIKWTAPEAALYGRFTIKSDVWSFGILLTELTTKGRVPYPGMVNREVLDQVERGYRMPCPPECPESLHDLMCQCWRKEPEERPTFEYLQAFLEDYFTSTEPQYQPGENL

[20] = biological target: Serine/threonine-protein kinase PLK1 (Homo sapiens) (UniProt P53350); assay: Inhibition of human PLK1 assessed as remaining activity at 1 uM in presence of 32ATP relative to control; summary of the method: as §2
Chain of Serine/threonine-protein kinase PLK1 (Homo sapiens) (P53350 whole entry): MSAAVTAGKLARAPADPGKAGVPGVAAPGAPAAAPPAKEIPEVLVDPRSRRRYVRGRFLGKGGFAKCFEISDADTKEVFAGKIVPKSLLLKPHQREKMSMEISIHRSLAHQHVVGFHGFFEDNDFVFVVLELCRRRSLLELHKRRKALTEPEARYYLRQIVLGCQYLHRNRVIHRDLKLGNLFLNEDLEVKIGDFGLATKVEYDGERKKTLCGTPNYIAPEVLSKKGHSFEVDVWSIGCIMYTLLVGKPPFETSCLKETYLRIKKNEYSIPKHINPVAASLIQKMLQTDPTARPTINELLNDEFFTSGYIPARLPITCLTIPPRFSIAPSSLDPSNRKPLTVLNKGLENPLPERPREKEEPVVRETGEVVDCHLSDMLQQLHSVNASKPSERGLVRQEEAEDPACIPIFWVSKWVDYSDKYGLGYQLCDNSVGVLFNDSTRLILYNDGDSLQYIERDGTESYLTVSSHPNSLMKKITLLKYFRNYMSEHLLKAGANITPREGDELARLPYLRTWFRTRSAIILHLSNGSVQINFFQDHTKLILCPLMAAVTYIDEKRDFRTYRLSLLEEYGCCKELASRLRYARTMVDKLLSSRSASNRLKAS

[21] = biological target: Serine/threonine-protein kinase pim-1 (Homo sapiens) (UniProt P11309); assay: Inhibition of human PIM1 assessed as remaining activity at 1 uM in presence of 32ATP relative to control; summary of the method: as §2
[22] = biological target: Mitogen-activated protein kinase; ERK1/ERK2 (Homo sapiens) (UniProt P27361+P28482); assay: Inhibition of ERK1/2 (unknown origin) at 1 uM in presence of 32ATP relative to control; type: protein assay; summary of the method: as §3
[23] = biological target: G protein-coupled receptor kinase 3 (Homo sapiens, UniProt P35626); assay: Inhibition of human GRK3 in the presence of ATP
Chain of G protein-coupled receptor kinase 3 (P35626 whole entry): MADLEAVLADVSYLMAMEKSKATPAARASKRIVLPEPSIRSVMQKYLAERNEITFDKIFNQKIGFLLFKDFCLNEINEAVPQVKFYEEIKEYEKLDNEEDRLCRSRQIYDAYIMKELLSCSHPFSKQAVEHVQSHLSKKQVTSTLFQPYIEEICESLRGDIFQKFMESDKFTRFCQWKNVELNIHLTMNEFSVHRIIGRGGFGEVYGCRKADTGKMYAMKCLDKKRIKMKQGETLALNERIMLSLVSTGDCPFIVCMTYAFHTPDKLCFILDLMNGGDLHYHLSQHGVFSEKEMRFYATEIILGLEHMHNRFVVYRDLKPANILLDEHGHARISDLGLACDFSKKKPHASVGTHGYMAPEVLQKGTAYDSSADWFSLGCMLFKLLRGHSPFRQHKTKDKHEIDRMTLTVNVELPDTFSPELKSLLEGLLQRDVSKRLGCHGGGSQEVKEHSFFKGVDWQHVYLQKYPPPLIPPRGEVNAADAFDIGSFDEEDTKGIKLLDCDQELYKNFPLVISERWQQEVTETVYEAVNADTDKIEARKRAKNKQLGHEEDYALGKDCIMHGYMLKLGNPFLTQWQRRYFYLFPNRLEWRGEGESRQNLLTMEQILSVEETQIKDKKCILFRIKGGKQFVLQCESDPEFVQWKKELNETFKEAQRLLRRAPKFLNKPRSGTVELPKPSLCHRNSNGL

[24] = biological target: Beta-adrenergic receptor kinase 1 (Homo sapiens) (UniProt P25098); assay: Inhibition of human GRK2 at 1 uM relative to control
[25] = biological target: Ribosomal protein S6 kinase alpha-5 (Homo sapiens) (UniProt O75582); assay: Inhibition of human MSK1 at 1 uM in presence of 32ATP relative to control; summary of the method: as §2
[26] = biological target: Mu-type opioid receptor (Rattus norvegicus) (UniProt P33535); assay: Inhibition of MOPr desensitization (unknown origin) assessed as reduction in the morphine induced desensitization at 3 to 30 uM incubated for 15 mins; settings: dose 3-30 µM
Target sequence in this assay (P33535 whole entry, looked up, the tested form may be a part): as the sequence (P33535 whole entry, the tested form may be a part) above

Cn1c(CNc2cccc(C(=O)NCc3ccccc3C(F)(F)F)c2)nnc1-c1ccncc1
desensitization [1]: 15%
inhibition [2]: Active
inhibition [3]: Active
inhibition [4]: inactive
Activity [5]: 31%
Activity [6]: 48%
Activity [7]: 53%
Activity [8]: 72%
Activity [9]: 83%
Activity [10]: 85%
Activity [11]: 85%
Activity [12]: 86%
Activity [13]: 89%
Activity [14]: 91%
Activity [15]: 92%
Activity [16]: 94%
Activity [17]: 95%
Activity [18]: 103%
Activity [19]: 104%
Activity [20]: 106%
Activity [21]: 107%
inhibition [22]: < 20%
IC50 [23]: 0.29 µM
inhibition [24]: > 90%
inhibition [25]: > 50%
inhibition [26]: Active
